Measured values pooled from the literature.
Protocols differ between the studies behind these lines. pKi: −log10 of the molar value.
HRH4: Histamine H4 receptor (HRH4, Homo sapiens, UniProt Q9H3N8)
SIGMAR1: Sigma non-opioid intracellular receptor 1 (SIGMAR1, Homo sapiens, UniProt Q99720)
PPO3: PPO3 (Agaricus bisporus, UniProt C7FF04)
HTR2A: 5-hydroxytryptamine receptor 2A (HTR2A, Homo sapiens, UniProt P28223)
SPHK1: Sphingosine kinase 1 (SPHK1, Homo sapiens, UniProt Q9NYA1)
OPRK1: Kappa-type opioid receptor (OPRK1, Homo sapiens, UniProt P41145)
CNR1: Cannabinoid receptor 1 (CNR1, Homo sapiens, UniProt P21554)

Structure (SMILES) | target | assay | conditions | pKi
OCCCN1CC[C@@H]2C[C@H]1c1cc(-c3ccc(C(F)(F)F)cc3)ccc12 | HRH4 | ligand displacement, radioligand | – | 5.26
CCCn1nc(C(=O)N2CCCCC2)c2c1CCC(Nc1ccc(N3CCCCC3)cc1)C2 (centres unmarked) | SIGMAR1 | ligand displacement, radioligand | – | < 5.00
Cc1ccc(C(C)C)cc1NC(=O)COC(=O)c1ccc(O)cc1O | PPO3 | enzyme activity, inhibitor | – | 6.73
Cc1nc2n(c(=O)c1CCNCCc1c[nH]c3ccccc13)CCCC2 | HTR2A | ligand displacement, radioligand | cell membranes | < 5.00
[H]/N=C(\N)N1CCC[C@H]1c1nc(-c2ccc(OCC=Cc3ccc(C(F)(F)F)cc3)c(C(F)(F)F)c2)no1 | SPHK1 | enzyme activity, inhibitor | – | 4.92
CCCn1nc(C(=O)N2CCCCC2)c2c1CCC(N(C)Cc1ccc(F)cc1)C2 (centres unmarked) | SIGMAR1 | ligand displacement, radioligand | – | < 5.00
CNC(=O)[C@@]12C[C@@H]1[C@@H](n1cnc3c(NC)nc(C#Cc4ccc(F)c(F)c4)nc31)[C@H](O)[C@@H]2O | OPRK1 | cell-free assay | – | < 5.00
COc1ccccc1Oc1c(NS(=O)(=O)c2ccc(C(C)(C)C)cc2)nc(-c2ncccn2)nc1OCCO | Hepatic sodium/bile acid cotransporter (SLC10A1, Homo sapiens, UniProt Q14973) | transporter uptake, inhibitor | – | 3.84
CCCn1nc(C(=O)N2CCCCC2)c2c1CCC(NCC1CCOCC1)C2 (centres unmarked) | SIGMAR1 | ligand displacement, radioligand | – | < 5.00
CCOC(=O)[C@H](CCSC)NC(=O)c1ccc(C2CC2)c(Cc2ccc(F)cc2)n1 | CNR1 | ligand displacement, radioligand | cell membranes | 7.15
CCCCN1CCC(COC(=O)c2ccc(N)c(OCF)c2)CC1 | HRH4 | cell-free assay, radioligand | – | < 5.00
CNC(=O)[C@@]12C[C@@H]1[C@@H](n1cnc3c(NC)nc(C#Cc4ccc(Cl)s4)nc31)[C@H](O)[C@@H]2O | OPRK1 | cell-free assay | – | < 5.00
Nc1nc(N)c(N=Nc2ccc([N+](=O)[O-])cc2)c(Cl)n1 | PPO3 | enzyme activity, inhibitor | – | 5.18
CNc1nc(C#Cc2ccc(Cl)s2)nc2c1ncn2[C@H]1[C@H](O)[C@H](O)[C@]2(C(=O)OC(C)C)C[C@H]12 | OPRK1 | cell-free assay | – | < 5.00
Cc1nc[nH]c(=O)c1CCN1CCC(c2noc3cc(F)ccc23)CC1 | HTR2A | ligand displacement, radioligand | cell membranes | 8.73
Nc1nc(N)c(N=Nc2ccccc2[N+](=O)[O-])c(Cl)n1 | PPO3 | enzyme activity, inhibitor | – | 5.44
CCCn1nc(C(=O)N2CCCCC2)c2c1CCC(NCCCNC)C2 (centres unmarked) | SIGMAR1 | ligand displacement, radioligand | – | < 5.00
C[C@@H]1Cc2ccccc2N1C(=O)NCCCCN(C)[C@@H]1Cc2cccc3[nH]c(=O)n(c23)C1 | HTR2A | ligand displacement, radioligand | – | 5.57
CCc1cc(Cl)c(OC)c(C(=O)NC[C@@H]2CCCN2CC)c1O | Vesicular acetylcholine transporter (SLC18A3, Homo sapiens, UniProt Q16572) | ligand displacement, radioligand | – | < 6.00
CNc1nc(C#Cc2ccccc2)nc2c1ncn2[C@H]1[C@H](O)[C@H](O)[C@@H]2C[C@@H]21 | OPRK1 | cell-free assay | – | < 5.00
Nc1nc(N)c(N=Nc2ccccc2[N+](=O)[O-])c(N)n1 | PPO3 | enzyme activity, inhibitor | – | 5.25
O[C@@H]1[C@H](O)[C@@H]2C[C@@H]2[C@H]1n1cnc2c(NCCc3ccccc3)nc(C#Cc3ccccc3Cl)nc21 | OPRK1 | cell-free assay | – | < 5.00
O=C1c2ccccc2CCN1CCCCN1CCN(c2cccc(Cl)c2Cl)CC1 | HTR2A | ligand displacement, radioligand | – | 7.41
CNc1nc(C#Cc2ccc(Cl)s2)nc2c1ncn2[C@@H]1O[C@H](C(=O)OC)[C@@H](O)[C@H]1O | OPRK1 | cell-free assay | – | < 5.00
N=C(N)N1CCC[C@H]1c1nc(-c2ccc(CCc3ccc(C(F)(F)F)cc3)c(C(F)(F)F)c2)no1 | SPHK1 | enzyme activity, inhibitor | – | 5.05
CNC(=O)[C@@]12C[C@@H]1[C@@H](n1cnc3c(NCc4cccc(Cl)c4)nc(C#Cc4ccccc4Cl)nc31)[C@H](O)[C@@H]2O | OPRK1 | cell-free assay | – | < 5.00
CCCC[C@H](NC(=O)[C@H](C)c1c(C)[nH]c2ccc(O)cc12)c1ncc(-c2cc3ccccc3nc2OC)[nH]1 | CNR1 | cell-free assay | – | 5.14
CCOC(=O)[C@@]12C[C@@H]1[C@@H](n1cnc3c(NC)nc(C#Cc4ccc(Cl)s4)cc31)[C@H](O)[C@@H]2O | OPRK1 | cell-free assay | – | < 5.00
COc1ccc2c(ccn2CCCCN2Cc3cc(OC)c(OC)cc3C2)c1 | SIGMAR1 | ligand displacement, radioligand | cell membranes | 6.72
